According to ChEMBL document CHEMBL1153390, “Substituted terphenyl compounds as the first class of low molecular weight allosteric inhibitors of the luteinizing hormone receptor” (J Med Chem, 2009):
Activity calls are given as the source filed them. The calls are words filed in the database; no cut-off is given here.

Columns and labels:
[1] = target: T1, Lutropin-choriogonadotropic hormone receptor (Homo sapiens, UniProt P22888); test: Displacement of [3H]Org43553 from human luteinizing hormone receptor expressed in CHOK1 cells assessed as increase in radioligand dissociation at 10 uM by scintillation spectrometry relative to control; assay type: cell-based; settings: CHO-K1
In short: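 Membranes (50 µg protein) from CHO-K1 cells stably expressing human LH receptor preloaded with 4.5 nM [3H]Org 43553 for 90 min at 30 °C in 25 mM Tris-HCl pH 7.4, 2 mM MgCl2, 0.1% BSA. Dissociation then started with 10 µM Org 43553 ± 10 µM compound in 50% DMSO vehicle. Bound label measured after 30 min by GF/B filtration and scintillation counting. Control set at 100%. n=2, duplicate.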

[2] = target: T1, Lutropin-choriogonadotropic hormone receptor; test: Displacement of [3H]Org43553 from human luteinizing hormone receptor expressed in CHOK1 cells at 10 uM by scintillation spectrometry; assay type: cell-based; settings: CHO-K1
In short: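 Membranes (50 µg protein) from CHO-K1 cells stably expressing human LH receptor incubated 90 min at 30 °C with 4.5 nM [3H]Org 43553 and 10 µM compound. Buffer was 25 mM Tris-HCl pH 7.4, 2 mM MgCl2, 0.1% BSA. Nonspecific binding defined with 10 µM Org 43553. Filtration on GF/B, ice-cold washes, scintillation counting. Result given as % displacement of specific binding, n=2, duplicate.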

[3] = target: T1, Lutropin-choriogonadotropic hormone receptor; test: Antagonist activity at human luteinizing hormone receptor expressed in CHOK1 cells assessed as decrease in Org 43553 activation potency at 10 uM by c-AMP-mediated luciferase assay; assay type: functional, cell-based; settings: CHO-K1
In short: (§1)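 Cells as for the CRE-luciferase assay (human LH receptor, CHO-K1), stimulated 4 h with ten concentrations of recLH, rec-hCG or Org 43553, with or without 10 µM test compound. Luminescence read-out. Shift is the EC50 ratio with/without compound; 1 nM recLH response set 100%. At least three assays in duplicate.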

[4] = target: T1, Lutropin-choriogonadotropic hormone receptor; test: Antagonist activity at human luteinizing hormone receptor expressed in CHOK1 cells assessed as decrease in recombinant luteinizing hormone activation potency at 10 uM by c-AMP-mediated luciferase assay; assay type: functional, cell-based; settings: CHO-K1; in short: as §1
[5] = target: T2, Adenosine receptor A1 (Homo sapiens) (UniProt P30542); test: Binding affinity to adenosine A1 receptor
T2 sequence (whole entry): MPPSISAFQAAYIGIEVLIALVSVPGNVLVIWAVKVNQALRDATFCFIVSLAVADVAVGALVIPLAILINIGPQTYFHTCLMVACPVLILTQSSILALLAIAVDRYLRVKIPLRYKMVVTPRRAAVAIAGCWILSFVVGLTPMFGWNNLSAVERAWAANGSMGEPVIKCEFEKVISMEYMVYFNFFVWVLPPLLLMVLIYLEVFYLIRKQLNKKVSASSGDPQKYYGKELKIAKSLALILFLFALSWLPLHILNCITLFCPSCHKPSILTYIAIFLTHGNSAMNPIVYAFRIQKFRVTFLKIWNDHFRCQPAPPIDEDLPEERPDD

[6] = target: Adenosine receptor A2a (Homo sapiens) (UniProt P29274); test: Binding affinity to adenosine A2A receptor
[7] = target: T1, Lutropin-choriogonadotropic hormone receptor; test: Antagonist activity at human luteinizing hormone receptor expressed in CHOK1 cells assessed as decrease in recombinant human chorionic gonadotropin activation potency at 10 uM by c-AMP-mediated luciferase assay; assay type: functional, cell-based; settings: CHO-K1; in short: as §1
[8] = target: T1, Lutropin-choriogonadotropic hormone receptor; test: Displacement of [3H]Org43553 from human luteinizing hormone receptor expressed in CHOK1 cells; assay type: cell-based, CHO-K1
In short: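 CHO-K1 membranes stably expressing human LH receptor, 50 µg protein, in 25 mM Tris-HCl pH 7.4 with 2 mM MgCl2 and 0.1% BSA. Incubated with 4.5 nM [3H]Org 43553 at 30 °C for 90 min, using 10 µM or a range of competitor concentrations. Nonspecific binding defined with 10 µM Org 43553. Read by filtration and scintillation counting; IC50 from nonlinear regression.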

[9] = target: T3, Adenosine receptor A3 (Homo sapiens) (UniProt P0DMS8); test: Activity at adenosine A3 receptor assessed as allosteric modulation
T3 sequence (whole entry): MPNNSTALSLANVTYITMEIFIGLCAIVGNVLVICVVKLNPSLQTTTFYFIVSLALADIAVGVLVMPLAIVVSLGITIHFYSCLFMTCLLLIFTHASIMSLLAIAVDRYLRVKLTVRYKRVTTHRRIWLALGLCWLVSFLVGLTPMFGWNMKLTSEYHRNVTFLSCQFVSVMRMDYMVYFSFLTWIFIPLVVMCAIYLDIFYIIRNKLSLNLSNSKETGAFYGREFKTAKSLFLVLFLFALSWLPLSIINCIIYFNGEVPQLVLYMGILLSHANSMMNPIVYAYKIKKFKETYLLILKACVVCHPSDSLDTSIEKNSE

[10] = target: T1, Lutropin-choriogonadotropic hormone receptor; test: Displacement of [125I]human chorionic gonadotropin from human luteinizing hormone receptor expressed in CHOK1 cells assessed as increase in radioligand dissociation at 10 uM after 4 hrs by infinite dilution method; assay type: cell-based; settings: CHO-K1
In short: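 CHO-K1 membranes expressing human LH receptor, prelabelled with 125I-hCG. Dissociation was started by infinite dilution in the presence of 10 µM compound, and bound radioligand was measured after 4 h. t=0 binding set 0% dissociation, nonspecific 100%. At least two assays in triplicate.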

[11] = target: T1, Lutropin-choriogonadotropic hormone receptor; test: Agonist activity at human luteinizing hormone receptor expressed in CHOK1 cells assessed as c-AMP-mediated luciferase production at 10 uM; assay type: functional, cell-based; settings: CHO-K1
[12] = target: T1, Lutropin-choriogonadotropic hormone receptor; test: Agonist activity at human luteinizing hormone receptor expressed in CHOK1 cells assessed as c-AMP-mediated luciferase production; assay type: functional, cell-based, CHO-K1
In short: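 CHO-K1 cells stably expressing human LH receptor and CRE-luciferase, 7.5 × 10^5 cells/mL in DMEM/F12 with insulin and apo-transferrin. Stimulated 4 h, then luciferase read by luminescence. Basal activity set 0%; 1 nM recLH set 100%. Means of at least three assays in duplicate.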

[13] = target: T1, Lutropin-choriogonadotropic hormone receptor; test: Displacement of [125I]human chorionic gonadotropin from human luteinizing hormone receptor expressed in CHOK1 cells by gamma counting; assay type: cell-based; settings: CHO-K1

T1 sequence (P22888 whole entry): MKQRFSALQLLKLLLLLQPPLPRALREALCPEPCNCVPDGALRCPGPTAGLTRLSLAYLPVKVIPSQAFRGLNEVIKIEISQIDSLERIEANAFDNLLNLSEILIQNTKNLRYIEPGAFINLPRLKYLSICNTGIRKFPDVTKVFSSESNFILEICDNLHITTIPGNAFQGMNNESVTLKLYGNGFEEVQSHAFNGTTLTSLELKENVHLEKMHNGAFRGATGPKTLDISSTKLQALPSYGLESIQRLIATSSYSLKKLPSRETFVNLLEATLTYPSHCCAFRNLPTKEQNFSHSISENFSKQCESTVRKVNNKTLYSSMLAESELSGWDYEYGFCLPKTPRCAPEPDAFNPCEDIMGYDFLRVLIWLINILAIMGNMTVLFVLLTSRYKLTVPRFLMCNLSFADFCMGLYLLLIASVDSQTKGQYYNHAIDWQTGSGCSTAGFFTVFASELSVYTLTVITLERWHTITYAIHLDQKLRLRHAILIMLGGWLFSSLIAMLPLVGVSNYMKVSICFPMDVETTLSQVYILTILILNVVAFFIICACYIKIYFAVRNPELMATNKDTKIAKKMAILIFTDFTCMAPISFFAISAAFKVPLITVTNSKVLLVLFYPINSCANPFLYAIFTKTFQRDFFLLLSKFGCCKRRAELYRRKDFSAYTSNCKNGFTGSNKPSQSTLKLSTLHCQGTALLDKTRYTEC
Chain of Adenosine receptor A2a (Homo sapiens) (P29274 whole entry): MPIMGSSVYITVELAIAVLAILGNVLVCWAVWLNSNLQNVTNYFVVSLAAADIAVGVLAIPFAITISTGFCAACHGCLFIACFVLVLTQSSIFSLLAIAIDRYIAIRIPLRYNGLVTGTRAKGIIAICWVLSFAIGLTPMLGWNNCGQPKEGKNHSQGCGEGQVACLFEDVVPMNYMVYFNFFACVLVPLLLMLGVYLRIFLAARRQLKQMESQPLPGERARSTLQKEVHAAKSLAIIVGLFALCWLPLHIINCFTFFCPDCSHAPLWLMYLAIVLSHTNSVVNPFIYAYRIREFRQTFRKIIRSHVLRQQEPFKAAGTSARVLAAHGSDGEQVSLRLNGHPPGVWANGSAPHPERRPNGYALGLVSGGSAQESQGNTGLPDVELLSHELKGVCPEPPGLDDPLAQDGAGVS

SMILES | Activity [1] [%] | Activity [2] [%] | other results
N#Cc1c(N)cc(-c2ccccc2)cc1-c1cccs1 | 29 |  | 
c1ccc(Cn2cnc3c(-c4ccccc4)cc(-c4ccccc4)nc32)cc1 | 16 |  | 
COc1ccc(NC(=O)Oc2cc(-c3ccccc3)cc(-c3ccccc3)c2)cc1 | 35 | 58 | 
O=C(Nc1ccccc1)Oc1cc(-c2ccccc2)cc(-c2ccccc2)c1 | 79 | 28 | Activity [5]: inactive; Activity [6]: inactive
O=C(Nc1cc(-c2ccccc2)cc(-c2ccccc2)c1)NC1CCCC1 | 70 | 49 | 
O=C(NC1CCCC1)Oc1cccc(-c2ccccc2)c1 | 75 | 81 | Activity [3]: Active; Activity [4]: Active; Activity [7]: Active
CCCNC(=O)Oc1cc(-c2ccccc2)cc(-c2ccccc2)c1 | 72 | 47 | 
O=C(NC1CCCC1)Oc1cc(-c2ccccc2)cc(-c2ccccc2)c1 | 88 | 91 | IC50 [8]: 2.3 µM; Activity ([8]; CHO-K1): Dose-dependent effect; Activity [9]: inactive; Activity [10]: Active; Activity [11]: 31%; EC50 [12]: 1.6 µM; fold change (FC) [3]: 2; Activity [13]: inactive; fold change (FC) [4]: 3; fold change (FC) [7]: 3
O=C(Nc1cc(-c2ccccc2)cc(-c2ccccc2)c1)C1CCCC1 | 56 | 30 | 
COc1ccc(C(=O)Nc2nc(-c3ccccc3)cc(-c3ccccc3)n2)cc1 | 42 |  | 
O=C(Nc1ccc(Cl)cc1)Oc1cc(-c2ccccc2)cc(-c2ccccc2)c1 | 19 | 9 | 
COc1ccc(-c2cc(OC(=O)NC3CCCC3)cc(-c3ccc(OC)cc3)c2)cc1 | 31 | 17 | 

Continued, in another order:

Activity [1] [%] | Activity [2] [%] | SMILES | other results
80 | 30 | CCCCCNC(=O)Oc1cc(-c2ccccc2)cc(-c2ccccc2)c1 | 
102 | 72 | Cc1ccc(-c2cc(OC(=O)NC3CCCC3)cc(-c3ccccc3)c2)cc1 | Activity [3]: Active; Activity [4]: Active
42 | 9 | Nc1cc(-c2ccccc2)cc(-c2ccccc2)c1 | 
41 | 9 | O=C(Oc1cc(-c2ccccc2)cc(-c2ccccc2)c1)C1CCCC1 | 
82 | 68 | CC(C)(C)NC(=O)Oc1cc(-c2ccccc2)cc(-c2ccccc2)c1 | 
83 | 67 | COc1ccc(-c2cc(OC(=O)NC3CCCC3)cc(-c3ccccc3)c2)cc1 | 
64 | 69 | O=C(NC1CCCC1)Oc1cc(-c2ccccc2)cc(-c2ccc(Cl)c(Cl)c2)c1 | 
61 | -1 | CCNC(=O)Oc1cc(-c2ccccc2)cc(-c2ccccc2)c1 | 
65 | 61 | CCCCNC(=O)Oc1cc(-c2ccccc2)cc(-c2ccccc2)c1 | 
55 | 14 | CC(C)NC(=O)Oc1cc(-c2ccccc2)cc(-c2ccccc2)c1 | 
27 | -2 | Oc1cc(-c2ccccc2)cc(-c2ccccc2)c1 | 
 | 7 | O=C(NC1CCCC1)Oc1cc(-c2ccc(Cl)c(Cl)c2)cc(-c2ccc(Cl)c(Cl)c2)c1 | 
71 | 77 | O=C(NC1CCCC1)Oc1cc(-c2ccccc2)cc(-c2ccc(Cl)cc2)c1 | 
 | 55 | O=C(NC1CCCC1)Oc1cc(-c2ccc(Cl)cc2)cc(-c2ccc(Cl)cc2)c1 | 
59 | 62 | Cc1ccc(-c2cc(OC(=O)NC3CCCC3)cc(-c3ccc(C)cc3)c2)cc1 | 
51 | 83 | O=C(NC1CCCCC1)Oc1cc(-c2ccccc2)cc(-c2ccccc2)c1 | 
